CHOP UPR activ – activators of apoptotic arm of unfolded protein response (CHOP); CHO-CHOP luciferase reporter, UPR activation, luminescence; percent of tunicamycin response over DMSO baseline; activation, % at 10 µM; actives 0.34% (n = 330,000);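 active = at 10 µM dose, activation of 40% or more, normalized to positive control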;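 note: 100% = tunicamycin at 10 µg/mL and 0% = DMSO alone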
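Test system: CHO CHOP reporter cells. Input: 500 CHO-CHOP cells per well. Medium: F12 with 10% FBS. Technique: luciferase luminescence. Measure: percent activation relative to tunicamycin control. Dosing: 10 µM compound, 0.5% DMSO. Timing: 16-18 h cell attachment, then 6 h compound exposure, 37 °C.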
UPR XBP1 act – activators of adaptive arm of unfolded protein response (XBP1); CHO-XBP1 luciferase reporter, IRE1-XBP1 UPR activation, luminescence; percent of tunicamycin response, DMSO as zero; actives 0.33% (n = 330,000); activation, % at 20 µM; AID 463104;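 active = versus positive control, 20 µM dose yields 30% or more activation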;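 note: 100% = tunicamycin at 10 µg/mL and 0% = DMSO only wells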
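Assay system: CHO-XBP1 luciferase reporter cells; Schedule: 6 h treatment, 37 °C; Detection: glow luminescence from Steady-Glo reagent; Benchmarks: high control tunicamycin 10 µg/mL final, low control DMSO vehicle only.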
NOD2 RIPK2 PPI – inhibitors of human NOD2-RIPK2 interaction. O43353. CHO BLA complementation NOD2-RIPK2, CCF4 ratio. inhibition, % at 4.98 µM. actives 0.38% (n = 360,000). AID 624267; in the data active = inhibition above about 21%;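 note: 0% = vehicle only and 100% = reference blocker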
Target sequence (O43353 whole entry, looked up): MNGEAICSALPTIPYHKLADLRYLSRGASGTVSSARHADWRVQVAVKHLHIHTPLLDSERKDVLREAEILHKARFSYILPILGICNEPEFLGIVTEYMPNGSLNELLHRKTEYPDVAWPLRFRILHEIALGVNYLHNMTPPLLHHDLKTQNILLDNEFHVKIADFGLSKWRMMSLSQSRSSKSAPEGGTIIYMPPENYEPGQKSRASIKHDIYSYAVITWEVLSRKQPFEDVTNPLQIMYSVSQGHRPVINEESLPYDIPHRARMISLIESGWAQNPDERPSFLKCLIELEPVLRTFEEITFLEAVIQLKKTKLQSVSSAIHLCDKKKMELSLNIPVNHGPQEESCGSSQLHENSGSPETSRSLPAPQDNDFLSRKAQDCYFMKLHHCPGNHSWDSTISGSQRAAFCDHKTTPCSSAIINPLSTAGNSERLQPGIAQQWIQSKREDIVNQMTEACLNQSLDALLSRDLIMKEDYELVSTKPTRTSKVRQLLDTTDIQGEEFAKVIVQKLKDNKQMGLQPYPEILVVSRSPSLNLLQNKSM
CHOP inhibitor – blocks CHOP induction under ER stress; AID 2732; inhibition, % at 10 µM; CHO-K1 CHOP-promoter luciferase, tunicamycin-induced, 15-18 h; actives 3.8% (n = 220,000);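 active = compounds that reduced the stress-induced luciferase reporter signal by more than about 70% of percent inhibition, limit read from the data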;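 note: 0% = tunicamycin plus vehicle and 100% = wells without tunicamycin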
TLR4-MyD88 BLA – blocks binding of human TLR4 to MyD88; HeLa CL3-4 TLR4/MyD88 BLA complementation, FRET ratio; AID 861; actives 0.18% (n = 200,000); inhibition, % at 8.4 µM; in the data active = inhibition above about 25%;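 note: 0% = vehicle and 100% = reference inhibitor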
TLR9-MyD88 inh – inhibitors of human TLR9-MyD88 binding | Q9NR96+Q99836 | inhibition, % at 4.98 µM | CHO BLA complementation TLR9-MyD88, CCF4 FRET ratio | actives 0.21% (n = 340,000);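 active = inhibition above the mean over all tested compounds plus 3 SD, cut at about 21% in these data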;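 note: 0% = DMSO only wells and 100% = clavulanate BLA inhibitor control wells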
* = called active by the depositor; / = not tested or not shown. This excerpt belongs to a sample that is enriched for hits.

SMILES	CHOP UPR activ	UPR XBP1 act	NOD2 RIPK2 PPI	CHOP inhibitor	TLR4-MyD88 BLA	TLR9-MyD88 inh
CC(C)OCC(O)CN1CCN(CCN2C(=O)c3cccc4cccc(c34)C2=O)CC1 (stereo not drawn)	2	-5	8	/	/	-9
Cn1nnnc1Sc1ncnc2scc(-c3ccc(-c4ccccc4)cc3)c12	5	0	-1	/	/	2
Cc1cc(C)c(OCC(=O)Nc2ccccc2N2CCOCC2)c(C)c1	0	2	-8	79*	-2	-10
O=C(NCc1cccc(Cl)c1)c1ccc(S(=O)(=O)Nc2cccc(C(F)(F)F)c2)cc1	2	-1	-6	90*	4	-7
CCn1c(CCCOc2ccc(Cl)cc2Cl)nnc1SCC(=O)Nc1cc(F)ccc1C	10	0	6	84*	-17	5
CCOc1cc(/C=C2\SC(N)=NC2=O)ccc1O	0	1	-6	/	/	4
Cc1ccc2cc(CN(CCCN(C)C)C(=O)NCc3ccccc3)c(=O)[nH]c2c1C	-3	-4	-3	74*	-16	2
Cc1ccc(N(CC(=O)N/N=C/c2cc(C)n(-c3ccccc3)c2C)S(C)(=O)=O)c(C)c1	-1	4	8	73*	11	5
CC1=C(C(=O)N(C(C)C)C(C)C)CC(CC(=O)NCCN2CCOCC2)C(=O)N1CCC1=CCCCC1 (stereo not drawn)	/	/	1	/	/	/
Cc1nc2ccccc2c(=O)n1/N=C/c1cn[nH]c1-c1ccccc1	-1	1	-4	9	/	/
CCCCCCCCN1C(=O)[C@H](CC(=O)NCC23CC4CC(CC(C4)C2)C3)C[C@@]2(C(=O)OCC)CCC=C12	/	/	-1	/	/	/
CC(=O)Nc1cccc(NC(=O)C(=O)NCC(c2ccco2)N2CCc3ccccc3C2)c1 (stereo not drawn)	2	0	4	/	/	-4
CC(=NNC(=O)CCC(=O)Nc1ccccc1Cl)c1ccco1	0	2	-2	/	/	-4
CCc1ccc(CN(C)CC(=O)Nc2ccc3c(c2)CCC3)cc1	-2	1	-2	92*	-10	10
CC(C)(O)[C@H]1Cc2cc3ccc(=O)oc3cc2O1	3	-1	3	/	/	0
O=C(CN1CCN(S(=O)(=O)c2ccc(F)cc2)CC1)c1ccc(O)c(O)c1	10	27	-20	-2	-2	-1
CCOC(=O)c1ccc(NC(=S)NCCc2ccc(OC)c(OC)c2)cc1	0	-4	-3	6	/	-9
OC(CCc1cccc(Cl)c1)c1cccs1 (stereo not drawn)	0	3	-9	/	/	7
COc1ccc(S(=O)(=O)c2ccc(OC)cc2)cc1	1	1	6	12	13	-1
CN(C)c1ncnc2c1ncn2C1CCCO1 (stereo not drawn)	/	/	-3	/	/	1
Cc1ccc(-n2cc(CNCCc3cscn3)c(-c3ccc(F)cc3)n2)cc1	0	0	4	85*	14	5
COc1ccccc1NC(=O)Cn1ncc2c1-c1ccccc1OC2	0	-1	-8	16	-13	-7
Cc1cc(C)n(CCC(=O)N/N=C/c2ccc(O)cc2)n1	1	-2	4	4	3	-6
O=C(CCCN1C(=O)S/C(=C\c2ccccc2)C1=O)NNC(=O)c1ccccc1O	-6	-4	3	95*	16	7
Cc1cn([C@H]2C[C@H](O)[C@@H](/C=C/C(=O)NCc3ccco3)O2)c(=O)[nH]c1=O	/	/	-3	/	/	/
SMILES	CHOP UPR activ	UPR XBP1 act	NOD2 RIPK2 PPI	CHOP inhibitor	TLR4-MyD88 BLA	TLR9-MyD88 inh
COc1ccc(CNC(=O)CCCOc2cc(=O)n(C)c3ccccc23)cc1	0	-1	2	46	10	6
CC1CCCN(c2ncnc3c2cnn3-c2ccc(Cl)cc2)C1 (stereo not drawn)	-11	-9	-2	76*	/	-8
Cc1ccc(C(=O)Nc2nc(-c3ccccc3)c(-c3ccccc3)o2)cc1	0	0	-8	32	-4	-2
O=C(COC(=O)C12CC3CC(CC(O)(C3)C1)C2)Nc1ccc(OC(F)F)cc1	2	0	-1	/	/	9
O=C(O)CSc1nc2sc3c(c2c(=O)n1Cc1ccccc1)CCCCC3	6	-1	-3	/	/	12
CC(=O)n1nc(-c2ccccc2)nc1NCc1ccc(F)cc1	0	4	9	74*	-4	3
C=CCNC(=O)CN(c1ccc(F)c(Cl)c1)S(C)(=O)=O	-2	-1	-2	79*	1	10
O=C(N/C=N/OCc1ccc(Cl)cc1Cl)NOCc1ncc(C(F)(F)F)cc1Cl	3	-1	5	95*	-7	-12
COc1ccc2nc(C)cc(SCC(=O)N/N=C/c3ccco3)c2c1	0	0	-7	/	/	-10
COc1nc(N2CCCCCC2)nc(N2CCCCCC2)n1	-2	3	2	88*	6	4
COCCn1c(C2CCCCC2)nc2sc3ccccc3c(=O)c2c1=O	-1	-1	-6	92*	-3	-5
COc1ccc(S(=O)(=O)n2cnc3cc(C)c(C)cc32)cc1C	1	-3	-17	70*	4	-4
Cc1cc(C)nc(NS(=O)(=O)c2ccc(NC(=O)CCC3COc4ccccc4O3)cc2)n1 (stereo not drawn)	-4	0	-22	77*	12	-7
CC(=O)N1N=C(c2ccc(C)cc2)OC1c1ccc(Br)cc1 (stereo not drawn)	4	0	-6	93*	-5	11
O=c1cc(-c2ccccc2)nc(SCCOc2ccccc2Cl)[nH]1	-2	-5	5	74*	-2	-12
Oc1nc(Nc2ccc(Cl)cc2Cl)sc1/C=C1\C=Nc2ccccc21	0	0	-5	73*	5	-3
CCCc1ccc(C(=O)N2CCN(c3ccccc3OCC)CC2)cc1	-3	-2	2	71*	-14	3
Cc1ccc(-c2noc(-c3ccccc3Br)n2)cc1	2	-3	-11	-28	0	3
O=[N+]([O-])c1ccc(NC(=S)N2CCN(c3ccc(F)cc3)CC2)cc1	-3	-2	-4	84*	8	1
CN1CCN(c2cc(-c3cc(O)c4ncccc4c3)ccn2)CC1	0	-1	4	/	/	-6
COc1cc(NC(=O)N2CCNC2=O)cc(C(=O)Nc2cccc(C(F)(F)F)c2)c1	2	8	10	74*	/	5
N#C/C(=N\Nc1cccc([N+](=O)[O-])c1)C(=O)c1ccc(Br)cc1	2	1	-1	79*	6	6
O=C(CN(CCc1ccccc1)S(=O)(=O)c1ccc(Cl)cc1)N/N=C/c1ccc2c(c1)OCO2	1	-3	4	77*	5	7
